{"source": "ChEMBL document CHEMBL1687827", "about": "“Profiling the Aspergillus fumigatus proteome in response to caspofungin” (2011)", "key": {"[1]": {"system": "Aspergillus fumigatus", "assay": "Induction of change in phosphoglycerate kinase PgkA, putative protein level in iTRAQ-116 labelled secreted fraction of drug-susceptible Aspergillus fumigatus KU80 delta-akuB at 0.12 ug/ml after 48 hrs in YPD medium by MS (MS/MS) analysis relative to control", "assay_type": "functional", "how_it_was_run": "(§1)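 Conidia (1 × 10⁵/ml) grown in YPD, 37°C, 225 rpm, ± 0.12 μg/ml caspofungin; filtrate taken as secreted fraction, French-press lysate 5,000 × g pellet as cell wall/plasma membrane. Trypsin digests 8-plex iTRAQ-labelled (drug-free channels as references), pooled, 2D-chromatography, MS/MS. Median-normalized; protein ratio = median of unique-peptide ratios, log2 normalized.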"}, "[2]": {"system": "Aspergillus fumigatus", "assay": "Induction of change in hypothetical protein locus AFUA_5G14680 level in iTRAQ-116 labelled secreted fraction of drug-susceptible Aspergillus fumigatus KU80 delta-akuB at 0.12 ug/ml after 48 hrs in YPD medium by MS (MS/MS) analysis relative to control", "assay_type": "functional", "how_it_was_run": "as §1"}, "[3]": {"system": "Aspergillus fumigatus", "assay": "Induction of change in ribosomal protein L14 protein level in iTRAQ114 labelled secreted fraction of drug-susceptible Aspergillus fumigatus KU80 delta-akuB at 0.12 ug/ml after 24 hrs in YPD medium by MS (MS/MS) analysis relative to control", "assay_type": "functional", "how_it_was_run": "as §1"}, "[4]": {"system": "Aspergillus fumigatus", "assay": "Induction of change in tripeptidyl-peptidase (TppA), putative protein level in iTRAQ-116 labelled secreted fraction of drug-susceptible Aspergillus fumigatus KU80 delta-akuB at 0.12 ug/ml after 48 hrs in YPD medium by MS (MS/MS) analysis relative to control", "assay_type": "functional", "how_it_was_run": "as §1"}, "[5]": {"system": "Aspergillus fumigatus", "assay": "Induction of change in carbonic anhydrase family gene expression in drug-susceptible Aspergillus fumigatus KU80 delta-akuB at 0.12 ug/ml after 24 hrs in YPD medium by microarray analysis relative to control", "assay_type": "functional", "how_it_was_run": "(§2)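 Mycelia grown in YPD ± 0.12 μg/ml caspofungin (1 × 10⁵ conidia/ml, 37°C, shaking) and harvested at 24 or 48 h. Total RNA extracted, DNase-treated and quality-checked; 2 μg labelled per TIGR SOP M007 and hybridized to whole-genome arrays. Three independent experiments with dye flip (6 replicates); drug vs untreated fold change.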"}, "[6]": {"system": "Aspergillus fumigatus", "assay": "Induction of change in 60S ribosomal protein L12, putative gene expression in drug-susceptible Aspergillus fumigatus KU80 delta-akuB at 0.12 ug/ml after 24 hrs in YPD medium by microarray analysis relative to control", "assay_type": "functional", "how_it_was_run": "as §2"}, "[7]": {"system": "Aspergillus fumigatus", "assay": "Induction of change in plasma membrane H -ATPase protein level in iTRAQ-116 labelled secreted fraction of drug-susceptible Aspergillus fumigatus KU80 delta-akuB at 0.12 ug/ml after 48 hrs in YPD medium by MS (MS/MS) analysis relative to control", "assay_type": "functional", "how_it_was_run": "as §1"}, "[8]": {"system": "Aspergillus fumigatus", "assay": "Induction of change in IgE-binding protein level in iTRAQ-116 labelled secreted fraction of drug-susceptible Aspergillus fumigatus KU80 delta-akuB at 0.12 ug/ml after 48 hrs in YPD medium by MS (MS/MS) analysis relative to control", "assay_type": "functional", "how_it_was_run": "(§3)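 Conidia at 1 × 10⁵/ml grown shaking at 37°C in YPD with or without 0.12 μg/ml caspofungin; mycelia filtered at 24 or 48 h. Secreted fraction taken from the filtrate; cell wall/plasma membrane pellet recovered after French-press lysis and a 5,000 × g spin. Proteins trypsin-digested and iTRAQ-labelled, drug vs no-drug channels at each time, then 2D LC-MS/MS. Protein ratio is the median of ratios from uniquely assigned peptides after median normalization.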"}, "[9]": {"system": "Aspergillus fumigatus", "assay": "Induction of change in conserved hypothetical gene expression in drug-susceptible Aspergillus fumigatus KU80 delta-akuB at 0.12 ug/ml after 24 hrs in YPD medium by microarray analysis relative to control", "assay_type": "functional", "how_it_was_run": "as §2"}, "[10]": {"system": "Aspergillus fumigatus", "assay": "Antifungal activity against drug-resistant Aspergillus fumigatus EMFR-S678P assessed as reduction in colony size at 0.12 ug/ml", "assay_type": "functional, organism-based"}, "[11]": {"system": "Aspergillus fumigatus", "assay": "Induction of change in allergen Asp F4 protein level in iTRAQ114 labelled secreted fraction of drug-resistant Aspergillus fumigatus EMFR-S678P at 0.12 ug/ml after 24 hrs in YPD medium by MS (MS/MS) analysis relative to control", "assay_type": "functional, organism-based", "how_it_was_run": "(§4)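 Conidia at 1 × 10⁵/ml were grown at 37°C, shaking at 225 rpm, in YPD with or without 0.12 μg/ml caspofungin for 24 or 48 h. The culture filtrate was kept as the secreted fraction. Mycelia were lysed by French press in HEPES/glycerol/EDTA/PMSF/DTT buffer, and the 5,000 × g pellet was washed to give CW/PM. Proteins were reduced, alkylated and trypsin-digested at 37°C overnight, then iTRAQ-labelled and run by 2D LC-MS/MS. Ratios are the median of unique-peptide ratios, median-normalized, versus the no-drug control.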"}, "[12]": {"system": "Aspergillus fumigatus", "assay": "Induction of change in allergen Asp F4 protein level in iTRAQ-118 labelled cell wall fraction of drug-resistant Aspergillus fumigatus EMFR-S678P at 0.12 ug/ml after 24 hrs in YPD medium by MS (MS/MS) analysis relative to control", "assay_type": "functional", "how_it_was_run": "as §4"}, "[13]": {"system": "Aspergillus fumigatus", "assay": "Induction of change in thioredoxin TrxA protein level in iTRAQ-118 labelled cell wall fraction of drug-resistant Aspergillus fumigatus EMFR-S678P at 0.12 ug/ml after 24 hrs in YPD medium by MS (MS/MS) analysis relative to control", "assay_type": "functional, organism-based", "how_it_was_run": "as §4"}, "[14]": {"system": "Aspergillus fumigatus", "assay": "Induction of change in eukaryotic translation elongation factor 1 subunit Eef1-beta, putative protein level in iTRAQ-116 labelled secreted fraction of drug-resistant Aspergillus fumigatus EMFR-S678P at 0.12 ug/ml after 48 hrs in YPD medium by MS (MS/MS) analysis relative to control", "assay_type": "functional", "how_it_was_run": "as §4"}, "[15]": {"system": "Aspergillus fumigatus", "assay": "Induction of change in cobalamin-independent methionine synthase MetH/D protein level in iTRAQ-116 labelled secreted fraction of drug-resistant Aspergillus fumigatus EMFR-S678P at 0.12 ug/ml after 48 hrs in YPD medium by MS (MS/MS) analysis relative to control", "assay_type": "functional", "how_it_was_run": "as §4"}, "[16]": {"system": "Aspergillus fumigatus", "assay": "Induction of change in ATP citrate lyase, subunit 1, putative protein level in iTRAQ114 labelled secreted fraction of drug-susceptible Aspergillus fumigatus KU80 delta-akuB at 0.12 ug/ml after 24 hrs in YPD medium by MS (MS/MS) analysis relative to control", "assay_type": "functional", "how_it_was_run": "as §3"}, "[17]": {"system": "Aspergillus fumigatus", "assay": "Induction of change in GNAT family acetyltransferase, putative protein level in iTRAQ-118 labelled cell wall fraction of drug-susceptible Aspergillus fumigatus KU80 delta-akuB at 0.12 ug/ml after 24 hrs in YPD medium by MS (MS/MS) analysis relative to control", "assay_type": "functional", "how_it_was_run": "as §3"}, "[18]": {"system": "Aspergillus fumigatus", "assay": "Induction of change in 60S ribosomal protein L10 protein level in iTRAQ-118 labelled cell wall fraction of drug-susceptible Aspergillus fumigatus KU80 delta-akuB at 0.12 ug/ml after 24 hrs in YPD medium by MS (MS/MS) analysis relative to control", "assay_type": "functional", "how_it_was_run": "as §3"}}, "note": "Calls of active or inactive are those of the source. No cut-off for these calls is given here."}
{"compound": "CC[C@H](C)C[C@H](C)CCCCCCCCC(=O)N[C@H]1C[C@@H](O)[C@@H](NCCN)NC(=O)[C@@H]2[C@@H](O)CCN2C(=O)[C@H]([C@H](O)CCN)NC(=O)[C@H]([C@H](O)[C@@H](O)c2ccc(O)cc2)NC(=O)[C@@H]2C[C@@H](O)CN2C(=O)[C@H]([C@@H](C)O)NC1=O", "note": "[CASPOFUNGIN]", "values": [{"measurement": "fold change (FC)", "setting": "[1]", "value": -2.8}, {"measurement": "fold change (FC)", "setting": "[2]", "value": -2.5}, {"measurement": "fold change (FC)", "setting": "[3]", "value": -1.1}, {"measurement": "fold change (FC)", "setting": "[4]", "value": 3.2}, {"measurement": "fold change (FC)", "setting": "[5]", "value": -6.5}, {"measurement": "fold change (FC)", "setting": "[6]", "value": 7.2}, {"measurement": "fold change (FC)", "setting": "[7]", "value": -1.7}, {"measurement": "fold change (FC)", "setting": "[8]", "value": -1}, {"measurement": "fold change (FC)", "setting": "[9]", "value": 15.2}, {"measurement": "Activity", "setting": "[10]", "value": "Active"}, {"measurement": "Activity", "setting": "[11]", "value": "inactive"}, {"measurement": "fold change (FC)", "setting": "[12]", "value": 1.07}, {"measurement": "Activity", "setting": "[13]", "value": "inactive"}, {"measurement": "fold change (FC)", "setting": "[14]", "value": -1.74}, {"measurement": "fold change (FC)", "setting": "[15]", "value": -1.15}, {"measurement": "fold change (FC)", "setting": "[16]", "value": 3.2}, {"measurement": "fold change (FC)", "setting": "[17]", "value": -2.6}, {"measurement": "fold change (FC)", "setting": "[18]", "value": 2.3}]}
